Results published in ChEMBL document CHEMBL1154304, “Triterpenoids and flavonoids from celery (Apium graveolens)” (J Nat Prod, 2009).

tested on: RAW264.7; experiment: Antiinflammatory activity against mouse RAW264.7 cells assessed as inhibition of LPS-induced nitrite accumulation after 24 hrs by Griess reagent method; format: functional, cell-based; conditions: RAW264.7, 24 h
Method in brief: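 RAW 264.7 mouse macrophages in RPMI 1640 with 10% heat-inactivated FBS, penicillin/streptomycin, seeded at 1×10^5 cells/well, adhered 2 h at 37 °C, 5% CO₂. LPS 1 μg/mL for 24 h with or without compounds in DMSO (0.2% v/v final). Nitrite in supernatant read with Griess reagent against sodium nitrite standards (0–100 μM). Inhibition is relative to LPS-only and untreated wells. MTT viability check run in parallel. Triplicate, mean ± SD of three experiments.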

Structure (SMILES) | IC50 [µM]
COc1cc(/C=C/C(=O)OC[C@@]2(O)CO[C@@H](O[C@H]3[C@H](Oc4cc(O)c5c(=O)cc(-c6ccc(O)cc6)oc5c4)O[C@H](CO)[C@@H](O)[C@@H]3O)[C@@H]2O)ccc1O | > 20
COc1cc(/C=C/C(=O)OC[C@@]2(O)CO[C@@H](O[C@H]3[C@H](Oc4cc(O)c5c(=O)cc(-c6ccc(O)c(OC)c6)oc5c4)O[C@H](CO)[C@@H](O)[C@@H]3O)[C@@H]2O)ccc1O | > 20
COc1cc(/C=C/C(=O)OC[C@@]2(O)CO[C@@H](O[C@H]3[C@H](Oc4cc(O)c5c(=O)cc(-c6ccc(O)c(O)c6)oc5c4)O[C@H](CO)[C@@H](O)[C@@H]3O)[C@@H]2O)ccc1O | > 20
O=C1C[C@@H](c2ccc(O)cc2)Oc2cc(O[C@@H]3O[C@H](CO)[C@@H](O)[C@H](O)[C@H]3O[C@@H]3OC[C@](O)(CO)[C@H]3O)cc(O)c21 | > 20
COc1cc(-c2cc(=O)c3c(O)cc(O[C@@H]4O[C@H](CO)[C@@H](O)[C@H](O)[C@H]4O)cc3o2)ccc1O | > 20
O=c1cc(-c2ccc(O)cc2)oc2cc(O[C@@H]3O[C@H](CO)[C@@H](O)[C@H](O)[C@H]3O)cc(O)c12 [APIGETRIN] | > 20
O=c1cc(-c2ccc(O)cc2)oc2cc(O[C@@H]3O[C@H](CO)[C@@H](O)[C@H](O)[C@H]3O[C@@H]3OC[C@](O)(CO)[C@H]3O)cc(O)c12 [APIIN] | > 20
O=c1cc(-c2ccc(O)c(O)c2)oc2cc(O[C@@H]3O[C@H](CO)[C@@H](O)[C@H](O)[C@H]3O)cc(O)c12 [GALUTEOLIN] | > 20
O=c1cc(-c2ccc(O)c(O)c2)oc2cc(O)cc(O)c12 [LUTEOLIN] | 7.5
O=c1c(O)c(-c2ccc(O)c(O)c2)oc2cc(O)cc(O)c12 [QUERCETIN] | 11.4

The remaining lines, values ahead:

IC50 [µM] | Structure (SMILES)
> 20 | C[C@H]1[C@H](C)C(=O)C[C@]2(C)C[C@H](O)[C@]3(C)C(=CC(=O)[C@@H]4[C@@]5(C)C[C@H](O[C@@H]6O[C@H](CO)[C@@H](O)[C@H](O)[C@H]6O)[C@H](O)C(C)(C)[C@@H]5CC[C@]43C)[C@H]12
> 20 | C[C@H]1[C@H](C)C(=O)C[C@]2(C)C[C@H](O)[C@]3(C)C(=CC(=O)[C@@H]4[C@@]5(C)CC[C@H](O)[C@](C)(CO[C@@H]6O[C@H](CO)[C@@H](O)[C@H](O)[C@H]6O)[C@@H]5CC[C@]43C)[C@H]12
> 20 | CC1(C)C[C@H]2C3=CC(=O)[C@@H]4[C@@]5(C)CC[C@H](O)[C@](C)(CO[C@@H]6O[C@H](CO)[C@@H](O)[C@H](O)[C@H]6O)[C@@H]5CC[C@@]4(C)[C@]3(C)[C@@H](O)C[C@@]2(C)CC1=O
6.7 | O=c1cc(-c2ccc(O)cc2)oc2cc(O)cc(O)c12 [APIGENIN]
14.2 | COc1cc(-c2cc(=O)c3c(O)cc(O)cc3o2)ccc1O [CHRYSOERIOL]
8.3 | COc1cc(/C=C/C(=O)CC(=O)/C=C/c2ccc(O)c(OC)c2)ccc1O [CURCUMIN]
